According to publication PMC12709234 (RSC Advances, 2025):

Key:
[1] = test system: MDCKII-hMDR1 cell monolayers; assay: Permeability on MDCKII-hMDR1 cell monolayers; assay type: in vitro ADME, canine; conditions: MDCKII-hMDR1
Summary of the method: (§1)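 MDCKII cells overexpressing human MDR1 were seeded on 96-well inserts (0.25 × 10^6 cells per mL) and grown 3 days to confluence. Monolayers were equilibrated 30 min in DPBS pH 7.4 with 1% DMSO. Test compound (10 µM) with lucifer yellow (100 µM, integrity marker) was applied apical-to-basolateral and basolateral-to-apical for 60 min at 37 °C with agitation. Both compartments, plus donor at start, were quantified by LC-MS/MS.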

[2] = test system: P-glycoprotein (human MDR1); assay: Permeability on MDCKII-hMDR1 cell monolayers; assay type: in vitro ADME, canine; conditions: dog, MDCK-MDR1, pH 7.4
Summary of the method: as §1

[3] = Metabolic stability in mouse liver microsomes; assay type: in vitro ADME; conditions: 1 µM, scaled from in vitro clearance
Summary of the method: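 Mouse liver microsomes were incubated in duplicate with test compound (final 1 µM, <0.1% DMSO) in 50 mM phosphate pH 7.4 at 37 °C for 1 h, with and without an NADPH regenerating system. Samples were taken at 0, 10, 20, 30, 45 and 60 min, quenched with ACN/MeOH (2:1) plus internal standard and analysed by LC-MS/MS. t1/2 came from non-linear regression; Clint was derived from it and normalized to protein. Scaling used 52.5 mg protein/g liver, 85.7 g liver/kg and LBF 131 mL min−1 kg−1.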

[4] = test system: human tumor cell lines (Capan-1, HCT-116, LN-229, NCI-H460, DND-41, HL-60, K562, Z-138); assay: Antiproliferative assays, panel of human tumor cell lines; assay type: cell-based
Summary of the method: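 Cells from ATCC (DND-41 from DSMZ) were grown in medium with 10% FBS in 384-well plates. Adherent lines were plated overnight first: Capan-1 at 500 and HCT-116, NCI-H460 and LN-229 at 1500 cells/well. Suspension lines were seeded onto compound: HL-60, K-562 and Z-138 at 2500 and DND-41 at 5500 cells/well. Seven concentrations, 100–0.006 µM, from DMSO stocks, 72 h. […] At least two independent experiments.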

Bcl-2 = conditions: read-out: IC50 (Bcl-2); PDB 6QGK, CHEMBL4438456; cited from earlier work

Permeability classification [1] | Papp A→B at 60 min, 10 µM [2] [×10⁻⁶ cm/s] | Papp B→A at 60 min, 10 µM [2] [×10⁻⁶ cm/s] | % LBF predicted in vivo hepatic clearance [3] [% LBF] | Efflux classification [1] | efflux ratio at 60 min, 10 µM [2] | Papp at 60 min, 10 µM [2] [×10⁻⁶ cm/s] | IC50 ([4]; Homo sapiens, read-out: IC50 values against DND-41, HL-60, Z-138 and Capan-1) [µM] | SMILES | antiproliferative activity (in words) ([4]; all evaluated human tumor cell lines) | IC50 (Bcl-2) [nM]
low to moderate | < 0.1 | 0.1 | 74 | – | – | – | – | FC(F)(F)c1cc(OCc2cc(-c3ccccc3)no2)c2ccccc2n1 [Compound 7a, 3-Phenyl-5-(((2-(trifluoromethyl)quinolin-4-yl)oxy)methyl)isoxazole] | – | –
low to moderate | 6.5 | 4.6 | 87 | low | 0.7 | – | – | FC(F)(F)c1cc(OCc2cc(-c3ccccn3)no2)c2ccccc2n1 [Compound 7b, 3-(Pyridin-2-yl)-5-(((2-(trifluoromethyl)quinolin-4-yl)oxy)methyl)isoxazole] | did not exhibit any antiproliferative effects | –
low to moderate | 1.7 | – | >97 | – | – | – | – | c1ccc(-c2cc(CNc3cccc4cccnc34)on2)cc1 [Compound 8a, 3-Phenyl-5-((quinolin-8-yl-azaneyl)methyl)isoxazole] | – | –
High | 17.2 | 27.8 | 96 | low | 1.6 | > 10 | – | c1ccc(-c2cc(CNc3cccc4cccnc34)on2)nc1 [Compound 8b, N-((3-(Pyridin-2-yl)isoxazol-5-yl)methyl)quinolin-8-amine] | – | –
Low/— | < 0.1 | < 0.1 | – | – | – | – | – | FC(F)(F)c1ccc(-c2cc(CNc3cccc4cccnc34)on2)cc1 [Compound 8c, N-((3-(4-(Trifluoromethyl)phenyl)isoxazol-5-yl)methyl)quinolin-8-amine] | – | –
Low/— | < 0.1 | < 0.1 | 51 | – | – | – | – | Clc1ccc(-c2cc(CNc3cccc4cccnc34)on2)c(Cl)c1 [Compound 8d, N-((3-(2,4-Dichlorophenyl)isoxazol-5-yl)methyl)quinolin-8-amine] | – | –
Moderate | 3.6 | 3.1 | 55 | low | 0.9 | – | – | N#Cc1ccc(-c2cc(CNc3cccc4cccnc34)on2)cc1 [Compound 8e, 4-(5-((Quinolin-8-ylamino)methyl)isoxazol-3-yl)benzonitrile] | – | –
High | 15 | 13.7 | 53 | low | 0.9 | > 10 | 2.1 to 4.7 | N/C(=N\O)c1ccc(-c2cc(CNc3cccc4cccnc34)on2)cc1 [Compound 8f, (Z)-N′-hydroxy-4-(5-((quinolin-8-ylamino)methyl)isoxazol-3-yl)benzimidamide] | – | –
– | – | – | – | – | – | – | – | CCCCN(CCCC)C(=O)c1cc(C)n(-c2ccccc2C(=O)N2Cc3ccccc3C[C@H]2CN)n1 [Compound J1Q, (S)-1-(2-(3-(aminomethyl)-1,2,3,4-tetrahydroisoquinoline-2-carbonyl)phenyl)-N,N-dibutyl-5-methyl-1H-pyrazole-3-carboxamide] | – | 1300
